An excerpt weighted towards active compounds, which were near 8.4% of everything screened.
Ecoli WT expand: blocks growth of wild type E. coli BW25113 | growth inhibition, % at 100 µM | OD600 absorbance | AID 710 | 98,000 compounds, 0.15% hits;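 active = growth inhibition above about 50% at one test dose, limit read from the data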;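 note: growth measured after 20 h incubation at 37 °C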
Cav3 T inh: human Cav3.2 channel inhibition, primary screen; O95180; Cav3.2-expressing cells, Fluo-4 calcium fluorescence FDSS; active compounds read low; B-score at 10 µM; 100,000 compounds, 4% hits;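 active = single-dose well whose peak fluorescence ratio is a statistical outlier from its plate by either plate-standardised score or position-corrected B-score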
Target sequence (O95180 whole entry, looked up): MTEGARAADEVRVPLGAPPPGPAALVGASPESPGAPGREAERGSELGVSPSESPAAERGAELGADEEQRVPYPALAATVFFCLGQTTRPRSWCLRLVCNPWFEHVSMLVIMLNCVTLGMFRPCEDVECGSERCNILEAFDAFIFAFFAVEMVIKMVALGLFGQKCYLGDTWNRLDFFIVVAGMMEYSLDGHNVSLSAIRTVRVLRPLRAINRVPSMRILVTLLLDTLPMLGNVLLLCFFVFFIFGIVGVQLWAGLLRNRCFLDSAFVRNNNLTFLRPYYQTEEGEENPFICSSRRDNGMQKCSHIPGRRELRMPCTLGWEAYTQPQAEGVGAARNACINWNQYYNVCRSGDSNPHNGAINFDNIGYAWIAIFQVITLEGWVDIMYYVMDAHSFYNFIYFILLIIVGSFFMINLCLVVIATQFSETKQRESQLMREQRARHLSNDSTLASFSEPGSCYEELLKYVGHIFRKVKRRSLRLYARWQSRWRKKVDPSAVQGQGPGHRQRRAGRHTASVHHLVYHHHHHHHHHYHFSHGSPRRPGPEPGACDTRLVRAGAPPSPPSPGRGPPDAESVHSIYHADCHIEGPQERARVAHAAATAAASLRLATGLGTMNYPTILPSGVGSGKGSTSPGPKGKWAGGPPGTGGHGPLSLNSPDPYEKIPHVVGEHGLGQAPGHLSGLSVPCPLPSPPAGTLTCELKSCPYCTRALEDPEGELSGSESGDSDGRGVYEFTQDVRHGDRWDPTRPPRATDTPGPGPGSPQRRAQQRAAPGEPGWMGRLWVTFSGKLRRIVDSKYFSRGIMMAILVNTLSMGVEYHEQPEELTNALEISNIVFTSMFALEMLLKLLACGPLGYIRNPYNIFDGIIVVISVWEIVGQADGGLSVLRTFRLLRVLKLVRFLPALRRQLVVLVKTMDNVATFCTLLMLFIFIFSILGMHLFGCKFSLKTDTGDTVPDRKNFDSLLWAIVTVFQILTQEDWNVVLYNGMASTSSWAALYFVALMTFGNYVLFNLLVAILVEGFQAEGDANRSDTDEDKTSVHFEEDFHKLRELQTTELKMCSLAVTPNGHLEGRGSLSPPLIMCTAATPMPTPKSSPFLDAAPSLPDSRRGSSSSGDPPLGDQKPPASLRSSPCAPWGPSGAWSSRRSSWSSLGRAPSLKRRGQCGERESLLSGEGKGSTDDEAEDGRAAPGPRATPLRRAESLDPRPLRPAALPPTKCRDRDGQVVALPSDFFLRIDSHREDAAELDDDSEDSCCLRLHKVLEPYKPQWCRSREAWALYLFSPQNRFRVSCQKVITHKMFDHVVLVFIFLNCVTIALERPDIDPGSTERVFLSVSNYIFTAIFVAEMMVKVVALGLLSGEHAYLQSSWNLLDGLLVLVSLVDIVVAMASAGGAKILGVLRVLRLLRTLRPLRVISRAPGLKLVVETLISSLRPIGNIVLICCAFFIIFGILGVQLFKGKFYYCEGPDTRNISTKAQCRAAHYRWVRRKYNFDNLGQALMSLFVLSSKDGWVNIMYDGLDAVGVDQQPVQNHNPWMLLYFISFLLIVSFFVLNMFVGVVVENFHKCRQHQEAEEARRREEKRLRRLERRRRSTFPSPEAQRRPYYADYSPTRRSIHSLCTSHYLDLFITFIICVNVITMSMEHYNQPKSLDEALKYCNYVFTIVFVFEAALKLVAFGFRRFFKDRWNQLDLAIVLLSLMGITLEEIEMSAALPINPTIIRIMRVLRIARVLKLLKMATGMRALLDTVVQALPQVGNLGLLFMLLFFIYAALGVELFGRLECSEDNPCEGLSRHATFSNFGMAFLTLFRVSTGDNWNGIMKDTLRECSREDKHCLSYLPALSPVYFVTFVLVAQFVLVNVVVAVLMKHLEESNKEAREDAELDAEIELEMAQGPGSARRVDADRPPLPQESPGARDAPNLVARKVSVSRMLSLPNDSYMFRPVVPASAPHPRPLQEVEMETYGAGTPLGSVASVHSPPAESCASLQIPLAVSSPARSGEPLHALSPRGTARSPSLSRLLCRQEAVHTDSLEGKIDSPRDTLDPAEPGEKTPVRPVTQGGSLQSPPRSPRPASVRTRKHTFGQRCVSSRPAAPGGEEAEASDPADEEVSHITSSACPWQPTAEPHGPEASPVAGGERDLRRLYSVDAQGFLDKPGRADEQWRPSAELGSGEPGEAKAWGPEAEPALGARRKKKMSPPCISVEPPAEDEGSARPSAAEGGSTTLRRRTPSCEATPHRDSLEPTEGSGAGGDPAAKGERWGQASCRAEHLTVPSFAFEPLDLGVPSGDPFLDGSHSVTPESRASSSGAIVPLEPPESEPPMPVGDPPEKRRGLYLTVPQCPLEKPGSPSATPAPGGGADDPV
PostGolgi yeast: growth inhibition of a yeast mutant, post-Golgi transport screen. inhibition, % at 10 µM. post-Golgi transport phenotypic cell assay. 98,000 compounds, 0.9% hits;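 note: yeast cells grown in 1536-well plates; yeast grown about 18 h at 30C before absorbance read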
PostGolgi ctrl: inhibits growth of the yeast control strain; efflux-deficient yeast background strain, growth absorbance A615, 16 h; inhibition, % at 10 µM; AID 738; 98,000 compounds, 5% hits
tolC growth inh: blocks growth of E. coli BW25113 tolC mutant; OD615; growth inhibition, % at 10 µM (by protocol); 65,000 compounds, 2.2% hits;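 active = growth inhibition at or above a cutoff equal to the mean over every tested compound plus 3 SD, cut at about 60% in these data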;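 note: growth measured after 20 h incubation at 37 °C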
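Doses: one dose of 10 µM final / Material: E. coli BW25113 ΔtolC::kan, tolC deletion mutant strain / Buffer or medium: LB with kanamycin 50 µg/mL / Evaluation: percent growth inhibition / Detection: optical density read at 615 nm / Incubation: 37 °C, 20 h exposure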
The depositor's hits bear a star; nt = not tested or not shown. Cut-off read from the data, not from the text of the source, unless noted: active = inhibition above about 30%; inactive = the rest.

SMILES | Ecoli WT expand | Cav3 T inh | PostGolgi yeast | PostGolgi ctrl | tolC growth inh
CC/C(O)=C1\C(=O)CC(c2ccccc2)CC1=NCCc1c(C)[nH]c2ccc(C)cc12 (stereo not drawn) | nt | -4.6* | nt | nt | nt
NC(=O)NCc1ccc(Cl)cc1 | 7 | 1.1 | -9 | -1 | nt
Cc1nn(-c2ccc(F)cc2)c2sc(C(=O)N3CCCCCC3)cc12 | -22 | -0.6 | -7 | 31* | 97*
CCn1c(=O)c(C(=O)Nn2c(C)nc3ccccc3c2=O)c(O)c2ccccc21 | 3 | -6.1* | 6 | 21 | 91*
Cc1ccc2nc(NC(=O)CCNS(=O)(=O)c3ccc(Br)s3)sc2c1 | -13 | -1.7 | 4 | 42* | 54
CN1/C(=C\C(=O)CN2C(=O)NC3(CCCCCC3)C2=O)C(C)(C)c2ccccc21 | -2 | -4.2* | 0 | 8 | 16
Cn1c(=O)c(NCCc2ccccc2)c2c3c(cccc31)C(=O)c1ccccc1-2 | -12 | -11* | 0 | 48* | nt
C=C1/C(=C\C=C2/CCC[C@]3(C)[C@@H]([C@H](C)CCCC(C)(C)O)CC[C@@H]23)C[C@@H](O)C[C@@H]1O | nt | -0.11 | nt | nt | nt
CCCC(=O)OC1CC(C)N(C(=O)c2ccccc2)c2ccc(C)cc21 (stereo not drawn) | nt | -4.4* | nt | nt | nt
CCCc1cc(N2CCCC2)n2nc(C)c(-c3ccccc3)c2n1 | -10 | -0.15 | 1 | -1 | 33
Cc1cc(C)nc(N/N=C/c2ccccc2)n1 | 3 | -0.24 | 8 | 2 | nt
NC(N)=N/N=C/c1ccc(OCc2ccccc2)cc1 | 99* | 1.1 | 3 | 8 | nt
CN(CCOC(=O)c1ccc2c(c1)OCCO2)Cc1ccccc1 | 4 | -0.15 | -4 | 0 | -1
Cc1cc(C(=O)N2CCN(c3ncccn3)CC2)cs1 | -11 | 0.1 | -2 | 16 | -12
COc1ccc(/C=C2\N=C(SC)N(C)C2=O)cc1 | 1 | -0.76 | -4 | 13 | nt
CCn1c(N2CCN(CC(=O)c3c[nH]c4ccccc34)CC2)nc2c1c(=O)[nH]c(=O)n2C | 2 | 2.4 | -4 | -4 | 13
Cc1ccc(-c2nn3c(C)nnc3s2)cc1NC(=O)CSc1ccc(Cl)cc1 | -7 | -0.84 | 17 | -1 | -4
O=C(CN1CCC(Cc2ccccc2)CC1)Nc1ccc2c(c1)OCCO2 | 4 | -4.1* | 7 | -8 | nt
O=c1[nH]c(SCc2ccccc2Cl)nc2c1CCCC2 | -1 | -1.5 | -3 | 10 | 2
CC(C)(C)OC(=O)N[C@@H](Cc1ccccc1)c1nnc(S(=O)(=O)Cc2cccc(F)c2)o1 | 3 | nt | 18 | 22 | 9
CCOCCn1c(SCCc2ccccc2)nc2c1c(=O)[nH]c(=O)n2C | -9 | 1.3 | -1 | 16 | 3
OC(CNCc1ccco1)Cn1c2ccc(Br)cc2c2cc(Br)ccc21 (stereo not drawn) | -5 | -0.32 | 106* | 99* | nt
O=C(OCc1nc2ccccc2[nH]1)C12CC3CC(CC(C3)C1)C2 | 5 | -6.7* | -2 | 12 | nt
CCOC(=O)C1=C(CN2CCC(C)CC2)NC(=O)NC1c1ccc(Cl)cc1 (stereo not drawn) | 16 | -1.2 | 3 | 6 | 14
COc1ccc([C@H]2/C=C\CN(C(=O)[C@H](Cc3ccccc3)NC(=O)OCC3c4ccccc4-c4ccccc43)CC(=O)N2Cc2ccc(F)cc2)cc1 | nt | -1.5 | nt | nt | nt
SMILES | Ecoli WT expand | Cav3 T inh | PostGolgi yeast | PostGolgi ctrl | tolC growth inh
CC1(OC(=O)c2cccs2)C(=O)C=C2C=C(C3CC3)OC=C2C1=O (stereo not drawn) | nt | -2.8* | nt | nt | nt
N#Cc1cccc(-n2c(-c3ccccc3)nnc2-c2ccccc2)c1C#N | -8 | -0.97 | 4 | 24 | 10
O=C1CCCC2=C1C(O)(C(F)(F)F)C(=O)N2Cc1ccccc1 (stereo not drawn) | 3 | 0.045 | -2 | -2 | -14
C(=N\N1CCN(C2c3ccccc3-c3ccccc32)CC1)/c1ccccn1 | -11 | -1.9 | -9 | 31* | nt
COc1cccc(OCC(=O)Nc2c(C(=O)Nc3ccc(OC)cc3OC)oc3ccccc23)c1 | nt | nt | nt | nt | -8
CC1CCCCN1CCNC(=O)Cn1nc(-c2ccccc2)ccc1=O (stereo not drawn) | -2 | 0.41 | 39* | 0 | -16
COc1ccccc1C1CC(c2ccccc2)Nc2ncnn21 (stereo not drawn) | 5 | -0.57 | -4 | 15 | 22
COc1ccc2c(=O)c3c(=O)n(Cc4ccco4)c(-c4ccc(C)cc4)nc3oc2c1 | -5 | -1.9 | 6 | 44* | 48
O=C(c1cc2nc(-c3ccco3)cc(C(F)(F)F)n2n1)N1CCN(c2ccccc2)CC1 | -7 | -0.18 | 0 | 12 | 71*
NC(=O)C1=C[C@H](c2ccc(Br)cc2)C[C@H](OCc2ccc(CO)cc2)O1 | nt | -0.25 | nt | nt | nt
COc1ccccc1NC(=O)c1ccc(Br)o1 | 8 | 0.91 | -3 | -2 | 14
O=C(CSc1nnc(Cc2cccs2)n1Cc1ccco1)Nc1ccc(Cl)cc1Cl | -24 | nt | 0 | 25 | 95*
CC(C)C(=O)N1CCN(c2nc(-c3ccccc3)c3c(c2C#N)CCCC3)CC1 | -12 | -5.3* | 6 | 22 | 7
CC1=C([N+](=O)[O-])C(c2ccccc2)C2=C(N1)c1ccccc1C2=O (stereo not drawn) | 1 | -3.8* | 5 | 7 | nt
Nc1c(C(=O)NC2CCCC2)c2nc3ccccc3nc2n1/N=C/c1cccnc1 | nt | nt | nt | nt | -18
COc1ccccc1Cn1c2nc3ccccc3nc2c2c(=O)n(CC(C)C)cnc21 | nt | nt | nt | nt | 1
COc1ccc(N2CCN(C(=O)c3ccc(C(C)(C)C)cc3)CC2)cc1 | 3 | -3.8 | 12 | 24 | nt
O=C(CSCc1cnn(-c2ccccc2)c1-n1cccc1)NCCN1CCOCC1 | 9 | 0.53 | 5 | -1 | -6
Cc1ccc(C)c2c1cc(C)c1nnc(SCc3ccccn3)n12 | 5 | 1.1 | 36* | 90* | nt
Cc1cccc(C)c1NC(=O)c1ccc(-c2ccc(Cl)cc2Cl)o1 | -4 | -4.8* | -6 | 46* | nt
CCc1nc(NCC2CCCO2)c2oc3ccccc3c2n1 (stereo not drawn) | 10 | -0.78 | -5 | -1 | 11
Cc1nc2sc3c(c2c(=O)[nH]1)CCC3 | -5 | -0.023 | -1 | -9 | -8
O=C1/C(=C/c2ccncc2)SC(=S)N1C1CCS(=O)(=O)C1 (stereo not drawn) | 54* | 0.77 | 2 | 5 | nt
CC(C)C(c1nnnn1C1CCCCC1)N1CCc2ccccc21 (stereo not drawn) | -1 | -1 | -3 | 18 | nt
COCc1cc(=O)n2[nH]c(-c3ccsc3-n3c(C)ccc3C)cc2n1 | -3 | 1.1 | -15 | 5 | nt
SMILES | Ecoli WT expand | Cav3 T inh | PostGolgi yeast | PostGolgi ctrl | tolC growth inh
CCCNS(=O)(=O)c1ccc(Oc2ncc(C(F)(F)F)cc2Cl)cc1 | 0 | -3.6 | 1 | 12 | nt
Cc1cc(NC(=O)CN2CCC(n3nnc4cc(C(F)(F)F)ccc43)CC2)no1 | -8 | -0.37 | -8 | 15 | -4
CC1(c2ccccc2)CC(C)(C)N(C(=O)C2CCCO2)c2ccccc21 (stereo not drawn) | -14 | -4.5* | -4 | 66* | nt
CC1CCCN(c2nc3c(c(=O)n(C)c(=O)n3C)n2CCSc2nc3ccccc3s2)C1 (stereo not drawn) | -13 | -6.9* | -6 | 20 | nt
O=C(/C(=C/c1ccc(Cl)cc1)c1nc2ccccc2[nH]1)c1cccs1 | -15 | -1.8 | 104* | 101* | nt
O=C1OCC(CO)(CO)N=C1NNc1ccc(Cl)c(Cl)c1 | 88* | -0.45 | 92* | 19 | nt
CCOC(=O)C1=C(c2cccc(Oc3ccccc3)c2)NC(=S)NC1C (stereo not drawn) | -13 | -8.3* | 8 | 25 | nt
Cc1c(CCC(C)C)c(=O)n2c([nH]c3ccccc32)c1C#N | -15 | -0.78 | -1 | 21 | nt

Compound activity deposited in PubChem by several laboratories.
